Six molecules from ChEMBL document CHEMBL1828509, “Synthesis, pharmacological evaluation and docking studies of coumarin derivatives” (2011) can be followed below.

Type in all cases: functional
Test [1] relates to Bacillus subtilis. As to the kind of experiment: Antimicrobial activity against Bacillus subtilis MTCC 1789 at 10 ug/ml. The conditions noted are these: read-out: IZ.
In test [2] the test system is Escherichia coli. As to the kind of experiment: Antimicrobial activity against Escherichia coli MTCC 4315 at 25 ug/ml. The conditions noted are these: read-out: IZ.
Test [3] deals with Bacillus subtilis. The test is described as follows: Antimicrobial activity against Bacillus subtilis MTCC 1789 at 50 ug/ml. The conditions noted are these: read-out: IZ.
Test [4] concerns Rattus norvegicus. The test is described as follows: Antiinflammatory activity in Wistar albino rat assessed as inhibition of carrageenan-induced paw edema at 20 mg/kg, po administered 30 mins before carrageenan challenge measured after 1 hr by plethysmograph. The gist of the method:
(§1)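 Male Wistar albino rats (150–200 g), six per group, dosed orally with 20 mg/kg suspension; control got 0.1 ml of 1% gum acacia suspension orally. After 30 min, 0.1 ml of 1% carrageenan in normal saline injected sub-plantar into the right hind paw. Paw volume measured by plethysmograph at 0, 1, 2, 3 and 4 h; percent edema inhibition versus control at matching time.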
(Carrageenan injected into the paw causes an acute inflammation.)

Test [5] deals with Rattus norvegicus. As to the kind of experiment: Antiinflammatory activity in Wistar albino rat assessed as inhibition of carrageenan-induced paw edema at 20 mg/kg, po administered 30 mins before carrageenan challenge measured after 3 hrs by plethysmograph. The gist of the method:
as §1

For test [6], the system named is Bacillus subtilis. The test is described as follows: Antimicrobial activity against Bacillus subtilis MTCC 1789 at 25 ug/ml. The following applies: read-out: IZ.
For another test, the system named is Mus musculus. The test is described as follows: Analgesic activity in mouse assessed as inhibition of acetic acid-induced writhing administered 30 mins before acetic acid challenge measured after 30 mins relative to control. More on the design: concentration or dose not given beside the values. The gist of the method:
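Groups of six mice (20–30 g, both sexes, pregnant females excluded) dosed with test compound; 30 min later 0.25 ml/mouse of 0.5% acetic acid given i.p. Writhes counted over the next 30 min. Mean writhes per group ± SE; percent decrease versus untreated control mice.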
(In general: An intraperitoneal irritant provokes the stretching counted in writhing tests.)

The subject of test [7] is Rattus norvegicus. The test is described as follows: Antiinflammatory activity in Wistar albino rat assessed as inhibition of carrageenan-induced paw edema at 20 mg/kg, po administered 30 mins before carrageenan challenge measured after 4 hrs by plethysmograph. The gist of the method:
as §1

Test [8] concerns Rattus norvegicus. The test is described as follows: Antiinflammatory activity in Wistar albino rat assessed as inhibition of carrageenan-induced paw edema at 20 mg/kg, po administered 30 mins before carrageenan challenge measured after 2 hrs by plethysmograph. The gist of the method:
as §1

Test [9] concerns Aspergillus niger. The test is described as follows: Antifungal activity against Aspergillus niger MTCC 282 at 10 ug/ml. The following applies: read-out: IZ.
The subject of test [10] is Candida albicans. As to the kind of experiment: Antifungal activity against Candida albicans MTCC 183 at 25 ug/ml. The following applies: read-out: IZ.
For test [11], the system named is Escherichia coli. The test is described as follows: Antimicrobial activity against Escherichia coli MTCC 4315 at 50 ug/ml. The following applies: read-out: IZ.
In test [12] the test system is Candida albicans. As to the kind of experiment: Antifungal activity against Candida albicans MTCC 183 at 50 ug/ml. The following applies: read-out: IZ.
Test [13] has as its system Aspergillus niger. The test is described as follows: Antifungal activity against Aspergillus niger MTCC 282 at 50 ug/ml. The conditions noted are these: read-out: IZ.
Test [14] concerns Aspergillus niger. As to the kind of experiment: Antifungal activity against Aspergillus niger MTCC 282 at 25 ug/ml. The conditions noted are these: read-out: IZ.
Test [15] deals with Candida albicans. The test is described as follows: Antifungal activity against Candida albicans MTCC 183 at 10 ug/ml. The following applies: read-out: IZ.
Test [16] deals with Escherichia coli. As to the kind of experiment: Antimicrobial activity against Escherichia coli MTCC 4315 at 10 ug/ml. The conditions noted are these: read-out: IZ.

A word on the inhibition in vivo: it is the share of the control response that was lost under treatment. For the molecule `Cc1cc(=O)oc2cc(OC(=O)CNc3ccccc3[N+](=O)[O-])ccc12`, the zone of inhibition at 10 µg/mL in the test with Bacillus subtilis [1] was determined as 11.2 mm; in the test with Aspergillus niger [9], 10.1 mm. The results for the zone of inhibition at 25 µg/mL with Escherichia coli [2], in the test on Bacillus subtilis [6] and in the test on Candida albicans [10] were 10.1 mm, 12.4 mm and 10.4 mm, respectively. In the test on Bacillus subtilis [3], the zone of inhibition at 50 µg/mL was determined as 13.7 mm. In addition, the inhibition in vivo at 20 mg/kg with Rattus norvegicus [4] turned out to be 21.4%; in the test on Rattus norvegicus [5], 15.9%; with Rattus norvegicus [7] it was 15.2%; in the test on Rattus norvegicus [8], 16.6%. The Activity in the test on Mus musculus came out at 28%.

On to `COc1ccccc1NCC(=O)Oc1ccc2c(C)cc(=O)oc2c1`, for which the zone of inhibition at 50 µg/mL in the test with Escherichia coli [11] was determined as 10.2 mm; in the test with Candida albicans [12], 12.4 mm; in the test on Aspergillus niger [13] it was 12.4 mm. Besides, the results for the zone of inhibition at 10 µg/mL in the test on Bacillus subtilis [1] and in the test on Aspergillus niger [9] were 10.2 mm and 10.4 mm, respectively. Besides, the inhibition in vivo at 20 mg/kg in the test on Rattus norvegicus [4] amounted to 10.7%; with Rattus norvegicus [5], 26.6%; in the test with Rattus norvegicus [7] it was 19.4%; in the test with Rattus norvegicus [8], 15.3%. Also, in the test on Bacillus subtilis [6], the zone of inhibition at 25 µg/mL came to 11.4 mm. In addition, the Activity in the test with Mus musculus is reported as 28%.

Turning to `Cc1ccccc1NCC(=O)Oc1ccc2c(C)cc(=O)oc2c1`, the zone of inhibition at 25 µg/mL was determined as 10.5 mm in the test with Escherichia coli [2] and 12.4 mm in the test on Aspergillus niger [14]. Besides, the zone of inhibition at 50 µg/mL with Bacillus subtilis [3] amounted to 11.6 mm; in the test on Candida albicans [12], 12.2 mm; in the test on Aspergillus niger [13], 13.1 mm. The inhibition in vivo at 20 mg/kg in the test with Rattus norvegicus [4] came to 12.5%; in the test on Rattus norvegicus [5], 17%; with Rattus norvegicus [7], 19.4%; in the test with Rattus norvegicus [8], 15.3%. Further, the Activity with Mus musculus was found to be 23%. For the same molecule, the zone of inhibition at 10 µg/mL in the test with Aspergillus niger [9] came to 10.6 mm.

With `Cc1cccc(NCC(=O)Oc2ccc3c(C)cc(=O)oc3c2)c1`, the zone of inhibition at 50 µg/mL in the test on Escherichia coli [11] is 16.9 mm; in the test on Bacillus subtilis [3], 13.6 mm; in the test on Candida albicans [12], 14.4 mm; with Aspergillus niger [13], 13.4 mm. In addition, the results for the zone of inhibition at 10 µg/mL in the test with Bacillus subtilis [1], with Candida albicans [15] and in the test with Escherichia coli [16] were 10.5 mm, 11.4 mm and 11 mm, respectively. Moreover, the zone of inhibition at 25 µg/mL in the test with Escherichia coli [2] amounted to 14 mm; in the test on Bacillus subtilis [6], 12.4 mm; in the test on Aspergillus niger [14] it was 12.2 mm; with Candida albicans [10], 13.4 mm. In addition, the inhibition in vivo at 20 mg/kg in the test on Rattus norvegicus [4] was 12.5%; in the test with Rattus norvegicus [5], 15.9%; with Rattus norvegicus [7], 23.7%; in the test with Rattus norvegicus [8], 15.3%. Besides, the Activity with Mus musculus came to 13%.

Turning to `Cc1cc(=O)oc2cc(OC(=O)CNN3C=NNC3)ccc12`, the zone of inhibition at 50 µg/mL in the test on Escherichia coli [11] was found to be 16.2 mm; in the test on Bacillus subtilis [3], 18.1 mm; in the test on Candida albicans [12], 15.4 mm. The results for the zone of inhibition at 10 µg/mL with Bacillus subtilis [1], in the test on Candida albicans [15] and in the test on Aspergillus niger [9] were 12.5 mm, 12.4 mm and 11.2 mm, respectively. Moreover, the zone of inhibition at 25 µg/mL turned out to be 14.1 mm in the test with Escherichia coli [2], 14.3 mm with Bacillus subtilis [6], 13.6 mm in the test with Aspergillus niger [14] and 13.4 mm with Candida albicans [10]. In addition, the inhibition in vivo at 20 mg/kg with Rattus norvegicus [4] was 42.8%; with Rattus norvegicus [5], 27.6%; in the test with Rattus norvegicus [7] it was 22.2%; with Rattus norvegicus [8], 42.3%. In the test on Mus musculus, the Activity came to 37%.

Take `Cc1cc(=O)oc2cc(OC(=O)CNc3nccs3)ccc12`: the zone of inhibition at 50 µg/mL was 18.4 mm in the test with Escherichia coli [11], 16.9 mm with Bacillus subtilis [3], 12.4 mm in the test with Candida albicans [12] and 16.5 mm in the test with Aspergillus niger [13]. Further, the zone of inhibition at 10 µg/mL in the test with Bacillus subtilis [1] came to 10.4 mm; in the test on Candida albicans [15], 10.1 mm; in the test on Aspergillus niger [9], 13.4 mm. Further, the zone of inhibition at 25 µg/mL in the test with Escherichia coli [2] came to 10.2 mm; in the test on Bacillus subtilis [6] it was 14.4 mm; in the test on Aspergillus niger [14], 15.4 mm. The inhibition in vivo at 20 mg/kg amounted to 39.2% in the test with Rattus norvegicus [4], 47.8% in the test on Rattus norvegicus [5], 32.3% in the test with Rattus norvegicus [7] and 37.1% with Rattus norvegicus [8]. The Activity in the test on Mus musculus is recorded as 45%.
